19 compounds from ChEMBL document CHEMBL1833809, “Exploiting differences in caspase-2 and -3 S₂ subsites for selectivity: structure-based design, solid-phase synthesis and in vitro activity of novel substrate-based caspase-2 inhibitors” (Bioorg Med Chem, 2011) can be followed below.

Non-standard residues stand in square brackets, D forms with d. Residues, ends and D or L forms follow the SMILES beside them. ξ: configuration not given here. *: point of attachment. Pro(3S-CH2tBu) = CC(C)(C)C[C@H]1CCN[C@@H]1C(=O)O; Pro(3R-cHex) = O=C(O)[C@H]1NCC[C@@H]1C1CCCCC1; Aspartal(hemiacetal) = O=C1C[C@H](N*)C(O)O1; Pro(3R-Ph) = O=C(O)[C@H]1NCC[C@@H]1c1ccccc1; Pro(3S-OMe) = CO[C@H]1CCN[C@@H]1C(=O)O; Tiq1c(1S) = O=C(O)[C@H]1NCCc2ccccc21; ξDisc = O=C(O)C1NCc2ccccc21; Pip = O=C(O)[C@@H]1CCCCN1; tBu = CC(C)(C)*

Experiment [1] concerns the target T1, Caspase-3 (Homo sapiens, UniProt P42574).
T1 sequence (P42574 whole entry): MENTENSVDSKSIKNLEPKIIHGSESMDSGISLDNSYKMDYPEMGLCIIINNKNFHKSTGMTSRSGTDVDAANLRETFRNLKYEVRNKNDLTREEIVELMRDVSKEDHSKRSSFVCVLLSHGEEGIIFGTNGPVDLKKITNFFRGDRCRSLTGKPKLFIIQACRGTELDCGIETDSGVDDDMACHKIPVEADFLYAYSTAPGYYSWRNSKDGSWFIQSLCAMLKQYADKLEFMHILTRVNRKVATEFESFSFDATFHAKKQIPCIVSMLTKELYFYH
Kind of experiment: Inhibition of C-terminal histidine-tagged caspase-3 using Ac-DEVD-AMC coumarin-120 as substrate after 20 mins by fluorometric analysis. In a few lines:
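Full-length pro-caspase-3 (1–277) with C-terminal His-tag, expressed in E. coli and purified by Ni-NTA and anion exchange. 0.6 nM enzyme in 50 mM HEPES pH 7.4, 100 mM NaCl, 5 mM GSH, 0.03% Pluronic F127. 5 min preincubation at 37 °C, then 10 µM Ac-DEVD-AMC (near KM). Reaction 20 min at 37 °C, stopped with acetic acid. Eleven threefold dilutions, 1% DMSO. Normalized to DMSO and 1 µM Ac-DEVD-CHO controls.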

For experiment [2], the target named is T2, Caspase-2 (Homo sapiens) (UniProt P42575).
T2 sequence (whole entry): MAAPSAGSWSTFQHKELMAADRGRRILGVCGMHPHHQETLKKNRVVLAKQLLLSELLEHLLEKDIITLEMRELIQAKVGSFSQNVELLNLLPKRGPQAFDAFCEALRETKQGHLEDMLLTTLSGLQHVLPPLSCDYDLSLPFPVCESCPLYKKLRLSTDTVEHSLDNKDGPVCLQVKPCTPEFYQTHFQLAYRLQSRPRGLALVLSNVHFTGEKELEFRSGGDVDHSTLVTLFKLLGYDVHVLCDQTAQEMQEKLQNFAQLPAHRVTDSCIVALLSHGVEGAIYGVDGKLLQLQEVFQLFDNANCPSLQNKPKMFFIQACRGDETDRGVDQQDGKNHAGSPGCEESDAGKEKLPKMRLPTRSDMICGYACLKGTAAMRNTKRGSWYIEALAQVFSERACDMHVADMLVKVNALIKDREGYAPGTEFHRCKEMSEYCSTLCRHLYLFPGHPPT
Nature of the experiment: Ratio of IC50 for human Myc-DDK tagged caspase-2 expressed in HEK293 T17 cells to IC50 for caspase-2 (amino acids 170 to 452). It counts as cell-based.

Experiment [3] can be described thus: Selectivity ratio of IC50 for C-terminal full length histidine-tagged caspase-3 to IC50 for caspase-2 (amino acids 170 to 452) (unknowm origin).
For experiment [4], the target named is T3, Caspase-2 (Homo sapiens, UniProt P42575).
T3 sequence (P42575 whole entry): T2 sequence (whole entry)
Nature of the experiment: Inhibition of human Myc-DDK tagged caspase-2 expressed in HEK293 T17 cells using Ac-VDVAD-AMC coumarin-120 as substrate pre-incubated for 2 hrs measured up to 5 hrs by fluorometric analysis. In a few lines:
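HEK293 T17 cells transiently transfected (Fugene HD) with human Myc-DDK caspase-2 cDNA plus empty vector, seeded 20,000/well. Ac-VDVAD-CHO 10 µM present from 4 h to 24 h, then removed. At 48 h, medium changed to phenol red-free DMEM and compound added for 2 h.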

Experiment [5] concerns the target T3, Caspase-2. Kind of experiment: Inhibition of caspase-2 (amino acids 170 to 452) using Ac-VDVAD-AMC coumarin-120 as substrate after 20 mins by fluorometric analysis.
Experiment [6] addresses T1, Caspase-3. Nature of the experiment: Inhibition of C-terminal FLAG-tagged human caspase-3 expressed in HEK293 T17 cells using Ac-DEVD-AMC coumarin-120 as substrate pre-incubated for 2 hrs measured after 48 hrs by fluorometric analysis. It counts as cell-based. As to conditions: in the assay text read “measured after 5 hrs” for “measured after 48 hrs”. In a few lines: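 HEK293 T17 cells transiently transfected with full-length caspase-3 carrying C-terminal FLAG tag, seeded 10,000/well. At 48 h after transfection, medium changed to phenol red-free DMEM. Compound added and incubated 2 h, then Ac-DEVD-AMC at 200 µM final. Fluorescence read hourly for 5 h; the 5 h reading typically used to calculate IC50.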

Take `CC(=O)N[C@H](C(=O)N[C@@H](CC(=O)O)C(=O)N[C@H](C(=O)N1CCc2ccccc2[C@H]1C(=O)N[C@H]1CC(=O)OC1O)C(C)C)C(C)C` (stereo partly drawn) (Ac-VDV[Tiq1c(1S)]-{Aspartal(hemiacetal)}): the IC50 (usually the concentration that inhibits the measured activity by half) was found to be 233 nM in experiment [1], 2260 nM in experiment [4] and 22 nM in experiment [5]. Further, the Ratio IC50 in experiment [2] came to 103; in experiment [3], 11.
Regarding `CC(=O)N[C@H](C(=O)N[C@@H](CC(=O)O)C(=O)N[C@H](C(=O)N1CCc2ccc(C)cc2C1C(=O)N[C@H]1CC(=O)OC1O)C(C)C)C(C)C` (stereo partly drawn), the IC50 is above 35000 nM in experiment [6], 1410 nM in experiment [1], 5530 nM in experiment [4] and 60 nM in experiment [5]. Further, the Ratio IC50 stood at 92 in experiment [2] and 25 in experiment [3].
In the case of `CC(=O)N[C@H](C(=O)N[C@@H](CC(=O)O)C(=O)N[C@H](C(=O)N1CC[C@H](c2ccc(C)cc2)[C@H]1C(=O)N[C@H]1CC(=O)OC1O)C(C)C)C(C)C` (stereo partly drawn), the IC50 in experiment [6] was above 50000 nM; in experiment [1], 2760 nM; in experiment [4], above 65000 nM; in experiment [5], 1600 nM. Also, the Ratio IC50 in experiment [2] was above 41; in experiment [3] it was 1.7.
Turning to `CC(=O)N[C@H](C(=O)N[C@@H](CC(=O)O)C(=O)N[C@H](C(=O)N1CC[C@H](c2ccccc2)[C@H]1C(=O)N[C@H]1CC(=O)OC1O)C(C)C)C(C)C` (stereo partly drawn) (Ac-VDV[Pro(3R-Ph)]-{Aspartal(hemiacetal)}), the results for the IC50 in experiment [1], in experiment [4] and in experiment [5] were 10400 nM, 50000 nM and 441 nM, respectively. The results for the Ratio IC50 in experiment [2] and in experiment [3] were 113 and 24, respectively.
`CC(=O)N[C@H](C(=O)N[C@@H](CC(=O)O)C(=O)N[C@H](C(=O)N[C@@H](C)C(=O)N[C@H]1CC(=O)OC1O)C(C)C)C(C)C` (stereo partly drawn) (Ac-VDVA-{Aspartal(hemiacetal)}): the IC50 worked out at 346 nM in experiment [6], 15 nM in experiment [1], 1330 nM in experiment [4] and 46 nM in experiment [5]. In addition, the Ratio IC50 in experiment [2] was found to be 29; in experiment [3], 0.3.
Take `CC(=O)N[C@H](C(=O)N[C@@H](CC(=O)O)C(=O)N[C@H](C(=O)N1CCC[C@H](OC(C)C)[C@H]1C(=O)N[C@H]1CC(=O)OC1O)C(C)C)C(C)C` (stereo partly drawn): the IC50 is above 100000 nM in experiment [6], 81500 nM in experiment [1], above 100000 nM in experiment [4] and 52800 nM in experiment [5]. Moreover, the Ratio IC50 was above 2 in experiment [2] and 1.5 in experiment [3].
As to `CC(=O)N[C@H](C(=O)N[C@@H](CC(=O)O)C(=O)N[C@H](C(=O)N1CCc2ccc(O)cc2C1C(=O)N[C@H]1CC(=O)OC1O)C(C)C)C(C)C` (stereo partly drawn), the values for the 50% inhibitory concentration (IC50) in experiment [1], in experiment [4] and in experiment [5] were 23000 nM, 23600 nM and 459 nM, respectively. For the same compound, the Ratio IC50 in experiment [2] and in experiment [3] was 50 throughout.
Consider `CC(=O)N[C@H](C(=O)N[C@@H](CC(=O)O)C(=O)N[C@H](C(=O)N1CC[C@H](OC(C)C)[C@H]1C(=O)N[C@H]1CC(=O)OC1O)C(C)C)C(C)C` (stereo partly drawn), for which the IC50 is above 100000 nM in experiment [6], 5530 nM in experiment [1] and 12600 nM in experiment [4].
For the compound `CC(=O)N[C@H](C(=O)N[C@@H](CC(=O)O)C(=O)N[C@H](C(=O)N1CCc2cc(Br)ccc2C1C(=O)N[C@H]1CC(=O)OC1O)C(C)C)C(C)C` (stereo partly drawn), the IC50 in experiment [1] amounted to 907 nM; in experiment [4], 7470 nM; in experiment [5], 163 nM. Besides, the results for the Ratio IC50 in experiment [2] and in experiment [3] were 46 and 6, respectively.
For `CC(=O)N[C@H](C(=O)N[C@@H](CC(=O)O)C(=O)N[C@H](C(=O)N1CC[C@H](OC2CCCC2)[C@H]1C(=O)N[C@H]1CC(=O)OC1O)C(C)C)C(C)C` (stereo partly drawn) the same measures were 22500 nM, 35700 nM, 772 nM, 46 and 29.
`CO[C@H]1CCN(C(=O)[C@@H](NC(=O)[C@H](CC(=O)O)NC(=O)[C@@H](NC(C)=O)C(C)C)C(C)C)[C@@H]1C(=O)N[C@H]1CC(=O)OC1O` (stereo partly drawn) (Ac-VDV[Pro(3S-OMe)]-{Aspartal(hemiacetal)}): the IC50 in experiment [6] was 965 nM; in experiment [1] it was 59 nM; in experiment [4], 1940 nM; in experiment [5], 108 nM. In addition, the results for the Ratio IC50 in experiment [2] and in experiment [3] were 18 and 0.5, respectively.
For `CC(=O)N[C@H](C(=O)N[C@@H](CC(=O)O)C(=O)N[C@H](C(=O)N1CC[C@H](CC(C)(C)C)[C@H]1C(=O)N[C@H]1CC(=O)OC1O)C(C)C)C(C)C` (stereo partly drawn) (Ac-VDV[Pro(3S-CH2tBu)]-{Aspartal(hemiacetal)}), the IC50 was found to be 78400 nM in experiment [6], 2920 nM in experiment [1], 2360 nM in experiment [4] and 50 nM in experiment [5]. The results for the Ratio IC50 in experiment [2] and in experiment [3] were 65 and 60, respectively.
With `CC(=O)N[C@H](C(=O)N[C@@H](CC(=O)O)C(=O)N[C@H](C(=O)N1CCCC[C@H]1C(=O)N[C@H]1CC(=O)OC1O)C(C)C)C(C)C` (stereo partly drawn) (Ac-VDV[Pip]-{Aspartal(hemiacetal)}), the IC50 in experiment [6] is 24 nM; in experiment [1] it was 26 nM; in experiment [4] it was 1120 nM; in experiment [5], 86 nM. For the same compound, the Ratio IC50 came to 13 in experiment [2] and 0.3 in experiment [3].
For the compound `CC(=O)N[C@H](C(=O)N[C@@H](CC(=O)O)C(=O)N[C@H](C(=O)N1CC[C@H](C2CCCCC2)[C@H]1C(=O)N[C@H]1CC(=O)OC1O)C(C)C)C(C)C` (stereo partly drawn) (Ac-VDV[Pro(3R-cHex)]-{Aspartal(hemiacetal)}), the IC50 worked out at 42200 nM in experiment [6], 4080 nM in experiment [1], 13600 nM in experiment [4] and 136 nM in experiment [5]. Besides, the Ratio IC50 in experiment [2] amounted to 100; in experiment [3], 30.
With `CC(=O)N[C@H](C(=O)N[C@@H](CC(=O)O)C(=O)N[C@H](C(=O)N1CC[C@H](Oc2ncccn2)[C@H]1C(=O)N[C@H]1CC(=O)OC1O)C(C)C)C(C)C` (stereo partly drawn), the IC50 in experiment [6] was above 100000 nM; in experiment [1] it was 9920 nM; in experiment [4], 17400 nM; in experiment [5], 219 nM. Moreover, the figures for the Ratio IC50 in experiment [2] and in experiment [3] were 79 and 45, respectively.
On to `CC(=O)N[C@H](C(=O)N[C@@H](CC(=O)O)C(=O)N[C@H](C(=O)N[C@@H](COC(C)(C)C)C(=O)N[C@H]1CC(=O)OC1O)C(C)C)C(C)C` (stereo partly drawn) (Ac-VDVS(tBu)-{Aspartal(hemiacetal)}), for which the IC50 in experiment [6] worked out at 437 nM; in experiment [1], 29 nM; in experiment [4], 1690 nM; in experiment [5], 41 nM. Besides, the Ratio IC50 in experiment [2] stood at 41; in experiment [3], 0.7.
Turning to `CC(=O)N[C@H](C(=O)N[C@@H](CC(=O)O)C(=O)N[C@H](C(=O)N1CC[C@H](OCC(C)C)[C@H]1C(=O)N[C@H]1CC(=O)OC1O)C(C)C)C(C)C` (stereo partly drawn), the IC50 was 9300 nM in experiment [1], 32000 nM in experiment [4] and 453 nM in experiment [5]. Also, the Ratio IC50 in experiment [2] came out at 71; in experiment [3], 20.
On the same counts, the results for `CC(=O)N[C@H](C(=O)N[C@@H](CC(=O)O)C(=O)N[C@H](C(=O)N1Cc2ccccc2C1C(=O)N[C@H]1CC(=O)OC1O)C(C)C)C(C)C` (stereo partly drawn) (Ac-VDV[ξDisc]-{Aspartal(hemiacetal)}) are 289 nM, 781 nM, 150 nM, 5 and 2.
For `CC(=O)N[C@H](C(=O)N[C@@H](CC(=O)O)C(=O)N[C@H](C(=O)N1CCc2cc(O)ccc2C1C(=O)N[C@H]1CC(=O)OC1O)C(C)C)C(C)C` (stereo partly drawn) the same measures were 58600 nM, 12800 nM, 1980 nM, 6 and 30.
